Experimental findings from ChEMBL document CHEMBL1152681, “Natural and synthetic 2'-hydroxy-chalcones and aurones: synthesis, characterization and evaluation of the antioxidant and soybean lipoxygenase inhibitory activity” (Bioorg Med Chem, 2009) are described below.

The subject of test [1] is Radical scavenging activity. The test is described as follows: Antioxidant activity assessed as DPPH radical scavenging activity at 100 uM after 60 mins. The format is functional. The method, boiled down: (§1)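 DPPH (0.05 mM) in absolute ethanol; compounds in DMSO added to final 0.1 mM. Mixture shaken vigorously and left 20 min or 60 min. Absorbance read at 517 nm and percent activity calculated. Three replicates, averaged.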

The subject of test [2] is Radical scavenging activity. The experiment in a line: Antioxidant activity assessed as DPPH radical scavenging activity at 100 uM after 20 mins. The format is functional. The gist of the method:
as §1
(Loss of DPPH colour is used to gauge radical scavenging.)

For test [3], the system named is Radical scavenging activity. The test is described as follows: Antioxidant activity assessed as DPPH radical scavenging activity at 50 uM after 60 mins. Format: functional.
Test [4] can be described thus: Antioxidant activity assessed as hydrogen peroxide scavenging activity by peroxyoxalate chemiluminescent method. Format: functional.
Test [5] deals with Radical scavenging activity. The experiment in a line: Antioxidant activity assessed as DPPH radical scavenging activity at 50 uM after 20 mins. Format: functional.
Test [6] is described as follows: Inhibition of soybean 5-lipoxygenase by UV-absorbance based enzyme assay. Further details: species or system Glycine max. The method, boiled down:
(§2)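 Soybean lipoxygenase (enzyme solution 1/9 × 10^-4 w/v in saline) incubated at room temperature with sodium linoleate and compound in DMSO, in Tris buffer pH 9. Conversion to 13-hydroperoxylinoleic acid recorded at 234 nm and compared with a standard inhibitor.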

The nature of test [7]: Antioxidant activity assessed as inhibition of AAPH-induced lipid peroxidation at 10 uM by uV spectrophotometry. The format is functional. The method, boiled down: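 Aqueous linoleic acid dispersion (16 mM, 10 µL) in 0.05 M phosphate buffer pH 7.4, prethermostated at 37 °C. Oxidation started under air with AAPH (40 mM solution, 50 µL) and run with 10 µL compound aliquots. The control contained the same DMSO level. The rate of conjugated diene hydroperoxide formation was followed by the rise in absorbance at 234 nm at 37 °C.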

A short description of test [8]: Antioxidant activity assessed as superoxide anion radical scavenging activity at 10 uM. The format is functional. The gist of the method:
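Non-enzymatic superoxide generation from PMS/NADH/air-oxygen, measured by NBT reduction. Compounds preincubated 2 min before NADH was added. Mixture of 3 µM PMS, 78 µM NADH and 25 µM NBT in phosphate buffer pH 7.4, incubated 2 min at room temperature. Absorbance read at 560 nm against a PMS-containing blank. Caffeic acid was the standard.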

Test [9] in a line: Antioxidant activity assessed as hydroxyl radical scavenging activity at 100 uM. Format: functional. The method, boiled down: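 Fe3+/ascorbic acid-generated hydroxyl radicals detected by the Nash method as formaldehyde formed from DMSO oxidation. The mixture held EDTA 0.1 mM, Fe3+ 167 µM, DMSO 33 mM, test compound 0.1 mM and ascorbic acid 10 mM in 50 mM phosphate buffer pH 7.4. Incubated 30 min at 37 °C, then stopped with CCl3COOH (17% w/v). Trolox was the standard.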

For test [10], the system named is Glycine max. The test is described as follows: Inhibition of soybean 5-lipoxygenase at 100 uM by UV-absorbance based enzyme assay. The gist of the method: as §2

Usually IC50 stands for the concentration that inhibits the measured activity by half. By inhibition is commonly meant the percentage by which the read-out fell short of the control. For the molecule `COc1cc(O)c(C(=O)/C=C/c2ccc(Cl)cc2)c(OC)c1`, the Activity in test [1] is 46.9%; in [2], 15.1%; in test [3], 0%; in test [5] it was 0%; in test [8], 100%; in [9] it was 100%. Besides, the half-maximal inhibitory concentration (IC50) in test [4] worked out at 657 µM; in test [6], 82 µM. Moreover, in [7], the inhibition came to 42.7%.

On to `O=C(/C=C/c1ccc(Cl)cc1)c1ccccc1O`, for which the Activity in test [1] came out at 40.8%; in test [2], 0%; in [3], 0%; in test [5], 0%; in [8] it was 84.2%; in test [9], 100%. In addition, the values for the IC50 in [4] and in test [6] were 713 µM and 56 µM, respectively. Moreover, in test [7], the inhibition amounted to 74.4%.

Turning to `COc1cc(O)c(C(=O)/C=C/c2ccc(C)cc2)c(OC)c1`, the Activity in [1] came out at 24.6%; in test [2], 9.6%; in test [3], 0%; in [5], 0%; in [8] it was 100%; in test [9], 100%. Also, the values for the IC50 in test [4] and in test [6] were 665 µM and 53 µM, respectively. Moreover, the inhibition in test [7] was 100%.

As for `O=C(O)/C=C/c1ccc(O)c(O)c1` [CAFFEIC ACID], the midpoint of inhibition in test [6], the IC50, lay at 600 µM. In test [8], the Activity is 5.5%.

With `Cc1ccc(/C=C/C(=O)c2ccccc2O)cc1`, the Activity in test [1] came to 43.8%; in test [2], 0%; in [3], 1.5%; in test [5], 0%; in [8], 84.2%; in [9] it was 100%. Also, the IC50 in test [4] came out at 1040 µM; in [6], 52.5 µM. In addition, the inhibition in test [7] was found to be 49.6%.

`COc1ccccc1/C=C1\Oc2ccccc2C1=O` [(Z)-2'-METHOXYAURONE]: the Activity was found to be 43.1% in [1]; 25% in test [2]; 0% in [3]; 4.2% in test [5]; 73.7% in test [8]; 100% in [9]. Moreover, the 50% inhibitory concentration (IC50) in test [4] was found to be 466 µM. Besides, the inhibition was 71.1% in test [7] and 39.9% in test [10].

As for `Cc1ccc(/C=C2\Oc3ccccc3C2=O)cc1`, the Activity in test [1] turned out to be 49.2%; in [2] it was 23.9%; in [3], 29.4%; in test [5], 5.6%; in test [8], 68.4%; in test [9], 84.5%. Besides, in [4], the concentration for half-maximal inhibition (IC50) came to 2010 µM. In addition, the inhibition in test [7] is 43.1%; in test [10] it was 32.4%.

With `COc1cccc(/C=C2\Oc3ccccc3C2=O)c1` [3'-METHOXY-AURONE], the Activity in test [1] came to 83.8%; in [2], 87.9%; in test [3] it was 0%; in [5], 11.1%; in [8], 50%; in [9] it was 57.8%. Further, the 50% inhibitory concentration (IC50) in test [4] is 1990 µM. The inhibition in [7] turned out to be 62.3%; in test [10], 34.9%.

As for `COc1ccccc1/C=C/C(=O)c1ccccc1O`, the Activity in [1] turned out to be 57.7%; in test [2], 11.8%; in test [3], 0%; in [5], 0%; in test [8] it was 92.1%; in [9], 100%. Further, the concentration for half-maximal inhibition (IC50) in [4] came out at 599 µM; in [6], 100 µM. Moreover, in [7], the inhibition worked out at 43.1%.

As for `COc1ccc(/C=C2\Oc3ccccc3C2=O)cc1` [4'-METHOXY-AURONE], the Activity amounted to 23.8% in test [1]; 5.1% in test [2]; 0% in test [3]; 13.9% in test [5]; 81.6% in [8]; 76.4% in test [9]. The values for the IC50 in [4] and in [6] were 291 µM and 70 µM, respectively. In test [7], the inhibition worked out at 64.6%.

As to `COc1ccc(/C=C/C(=O)c2ccccc2O)cc1`, the Activity in test [1] is 40.8%; in test [2] it was 0%; in test [3], 0%; in test [5], 0%; in test [8] it was 73.7%; in test [9], 100%. Also, the IC50 in test [4] came to 500 µM. For the same molecule, the inhibition was 61.6% in [7] and 5% in test [10].

In the case of `COc1cc(OC)c2c(c1)O/C(=C\c1ccccc1OC)C2=O`, the Activity in test [1] was 30.8%; in test [2], 1.8%; in [3] it was 0%; in test [5], 4.2%; in test [8], 55.3%; in [9] it was 77.9%. For the same molecule, the IC50 was 2400 µM in test [4] and 100 µM in test [6]. Besides, in test [7], the inhibition came to 87.1%.

Consider `COc1ccc(/C=C2\Oc3cc(OC)cc(OC)c3C2=O)cc1` [4,4',6-TRIMETHOXY-AURONE], for which the Activity in test [1] came to 11.5%; in test [2], 0%; in test [3], 0%; in [5], 2.8%; in [8], 63.2%; in test [9] it was 100%. Further, the concentration for half-maximal inhibition (IC50) in test [4] was found to be 1090 µM; in [6] it was 50 µM. Further, the inhibition in test [7] was determined as 42.6%.

As to `COc1ccc(/C=C/C(=O)c2ccccc2O)cc1OC`, the Activity is 28.5% in test [1]; 6.3% in [2]; 0% in [3]; 0% in test [5]; 100% in test [8]; 84.1% in test [9]. The figures for the half-inhibitory concentration (IC50) in test [4] and in test [6] were 228 µM and 67.5 µM, respectively. The inhibition in test [7] was 64.6%.

For `COc1cccc(/C=C/C(=O)c2ccccc2O)c1`, the Activity in test [1] was found to be 34.6%; in test [2], 0%; in test [3], 0%; in test [5] it was 0%; in [8] it was 97.4%; in test [9] it was 57%. Also, the IC50 in test [4] is 940 µM. Moreover, the results for the inhibition in test [7] and in [10] were 75.8% and 36.4%, respectively.

On to `COc1cc(O)c(C(=O)/C=C/c2ccccc2OC)c(OC)c1`, for which the Activity is 47.7% in test [1]; 15.1% in test [2]; 5.9% in test [3]; 9.7% in test [5]; 89.5% in test [8]; 0% in test [9]. The IC50 in [4] was 503 µM. Besides, the inhibition in test [7] worked out at 68.4%; in test [10], 20%.

For the molecule `CC(Cc1ccc(O)c(O)c1)C(C)Cc1ccc(O)c(O)c1` (configuration not stated) [NORDIHYDROGUAIARETIC ACID], the Activity was 83% in test [1], 81% in [2], 83% in test [3] and 84% in test [5]. This molecule also returned an IC50 in test [6] of 40 µM.
